Reference: ChEMBL document CHEMBL1124493, “Synthesis and tumor uptake of 5-82Br- and 5-131I-labeled 5-halo-1-(2-fluoro-2-deoxy-beta-D-ribofuranosyl)uracils” (J Med Chem, 1989)

Columns and labels:
[1] = tested on: Mus musculus; assay: Biodistribution of intravenously injected [82Br]-labeled compound in bone of BDF1 female mice bearing subcutaneous Lewis lung carcinoma after 1 hours; assay type: ADME, organism-based, Bone element; settings: in vivo, iv
Outline: (§1)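 82Br-labeled nucleoside given intravenously to female BDF1 mice bearing subcutaneous Lewis lung carcinoma, at 47-130 μg carrying 20-60 kBq. Mice sacrificed at each time point. Wet-weighed tissues γ-counted. Values are percent injected dose per gram wet tissue, mean ± SD, n = 6.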

[2] = tested on: Mus musculus; assay: Biodistribution of intravenously injected [82Br]-labeled compound in bone of BDF1 female mice bearing subcutaneous Lewis lung carcinoma after 2 hours; assay type: ADME, organism-based, Bone element; settings: in vivo, iv; outline: as §1
[3] = tested on: Mus musculus; assay: Biodistribution of intravenously injected [82Br]-labeled compound in stomach of BDF1 female mice bearing subcutaneous Lewis lung carcinoma after 4 hours; assay type: ADME, organism-based; settings: in vivo, iv
[4] = tested on: Mus musculus; assay: Biodistribution of intravenously injected [82Br]-labeled compound in spleen of BDF1 female mice bearing subcutaneous Lewis lung carcinoma after 1 hours; assay type: ADME, organism-based; settings: in vivo, iv
Outline: (§2)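 Female BDF1 mice with subcutaneous Lewis lung carcinoma given an iv injection of [82Br]-labelled nucleoside, 47-130 μg carrying 20-60 kBq 82Br. Tissues were excised, weighed wet and γ-counted. Values are percent injected dose per gram of wet tissue, mean ± standard deviation of six animals, with organ-to-tumour ratios derived.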

[5] = tested on: Mus musculus; assay: Biodistribution of intravenously injected [82Br]-labeled compound in muscle of BDF1 female mice bearing subcutaneous Lewis lung carcinoma after 8 hours; assay type: ADME, organism-based, Muscle tissue; settings: in vivo, iv; outline: as §2
[6] = tested on: Mus musculus; assay: Biodistribution of intravenously injected [82Br]-labeled compound in heart of BDF1 female mice bearing subcutaneous Lewis lung carcinoma after 8 hours; assay type: ADME, organism-based; settings: in vivo, iv; outline: as §2
[7] = organism: Mus musculus; assay: Inhibition constant for influx competition with [6-3H]thymidine in mouse erythrocytes; assay type: functional
Outline: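 Freshly harvested mouse erythrocytes were exposed to various concentrations of test nucleoside and [6-3H]thymidine, and zero-trans thymidine influx was measured. Extracellular [6-3H]thymidine was measured over time by liquid scintillation counting of aliquots. The Ki for competition at the nucleoside transporter was derived by previously described methods.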

[8] = tested on: Mus musculus; assay: Biodistribution of intravenously injected [82Br]-labeled compound in lung of BDF1 female mice bearing subcutaneous Lewis lung carcinoma after 24 hours; assay type: ADME, organism-based; settings: in vivo, iv; outline: as §2
[9] = tested on: Mus musculus; assay: Biodistribution of intravenously injected [82Br]-labeled compound in lung of BDF1 female mice bearing subcutaneous Lewis lung carcinoma after 1 hours; assay type: ADME, organism-based; settings: in vivo, iv; outline: as §2
[10] = tested on: Mus musculus; assay: Biodistribution of intravenously injected [82Br]-labeled compound in bone of BDF1 female mice bearing subcutaneous Lewis lung carcinoma after 24 hours; assay type: ADME, organism-based, Bone element; settings: in vivo, iv; outline: as §1
[11] = tested on: Mus musculus; assay: Biodistribution of intravenously injected [82Br]-labeled compound in muscle of BDF1 female mice bearing subcutaneous Lewis lung carcinoma after 0.5 hours; assay type: ADME, organism-based, Muscle tissue; settings: in vivo, iv; outline: as §2
[12] = tested on: Mus musculus; assay: Biodistribution of intravenously injected [82Br]-labeled compound in muscle of BDF1 female mice bearing subcutaneous Lewis lung carcinoma after 0.25 hours; assay type: ADME, organism-based, Muscle tissue; settings: in vivo, iv; outline: as §2
[13] = tested on: Mus musculus; assay: Biodistribution of intravenously injected [82Br]-labeled compound in muscle of BDF1 female mice bearing subcutaneous Lewis lung carcinoma after 4 hours; assay type: ADME, organism-based, Muscle tissue; settings: in vivo, iv; outline: as §2
[14] = tested on: Mus musculus; assay: Biodistribution of intravenously injected [82Br]-labeled compound in gut of BDF1 female mice bearing subcutaneous Lewis lung carcinoma after 8 hours; assay type: ADME, organism-based; settings: in vivo, iv; outline: as §2
[15] = tested on: Mus musculus; assay: Biodistribution of intravenously injected [82Br]-labeled compound in liver of BDF1 female mice bearing subcutaneous Lewis lung carcinoma after 8 hours; assay type: ADME, organism-based; settings: in vivo, iv; outline: as §2
[16] = tested on: Mus musculus; assay: Biodistribution of intravenously injected [82Br]-labeled compound in stomach of BDF1 female mice bearing subcutaneous Lewis lung carcinoma after 8 hours; assay type: ADME, organism-based; settings: in vivo, iv
[17] = tested on: Mus musculus; assay: Biodistribution of intravenously injected [131I]-labeled compound in spleen of BDF1 female mice bearing subcutaneous Lewis lung carcinoma after 0.25 hours; assay type: ADME, organism-based; settings: in vivo, iv
Outline: (§3)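 Female BDF1 mice with subcutaneous Lewis lung carcinoma given i.v. 0.5-1.8 μg of 131I-labeled nucleoside (55-110 kBq). Killed at set times. Tissues weighed wet and γ-counted. Radioactivity expressed as percent injected dose per gram wet tissue, mean ± SD of six animals.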

[18] = tested on: Mus musculus; assay: Biodistribution of intravenously injected [131I]-labeled compound in kidney of BDF1 female mice bearing subcutaneous Lewis lung carcinoma after 2 hours; assay type: ADME, organism-based; settings: in vivo, iv
Outline: (§4)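 Female BDF1 mice bearing subcutaneous Lewis lung carcinoma received a single intravenous dose of 0.5-1.8 μg of the 131I-labeled nucleoside (55-110 kBq). They were sacrificed at set times, and tissues were weighed wet and γ-counted. Activity is expressed as percent of injected dose per gram of wet tissue, given as mean ± standard deviation for six animals.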

[19] = tested on: Mus musculus; assay: Biodistribution of intravenously injected [131I]-labeled compound in heart of BDF1 female mice bearing subcutaneous Lewis lung carcinoma after 1 hours; assay type: ADME, organism-based; settings: in vivo, iv; outline: as §4
[20] = tested on: Mus musculus; assay: Biodistribution of intravenously injected [131I]-labeled compound in skin of BDF1 female mice bearing subcutaneous Lewis lung carcinoma after 8 hours; assay type: ADME, organism-based, Zone of skin; settings: in vivo, iv; outline: as §3
[21] = tested on: Mus musculus; assay: Biodistribution of intravenously injected [131I]-labeled compound in kidney of BDF1 female mice bearing subcutaneous Lewis lung carcinoma after 4 hours; assay type: ADME, organism-based; settings: in vivo, iv; outline: as §4
[22] = tested on: Mus musculus; assay: Biodistribution of intravenously injected [131I]-labeled compound in liver of BDF1 female mice bearing subcutaneous Lewis lung carcinoma after 0.50 hours; assay type: ADME, organism-based; settings: in vivo, iv, 0.5 h; outline: as §4
[23] = tested on: Mus musculus; assay: Biodistribution of intravenously injected [131I]-labeled compound in liver of BDF1 female mice bearing subcutaneous Lewis lung carcinoma after 1 hours; assay type: ADME, organism-based; settings: in vivo, iv; outline: as §4
[24] = tested on: Mus musculus; assay: Biodistribution of intravenously injected [131I]-labeled compound in gut of BDF1 female mice bearing subcutaneous Lewis lung carcinoma after 8 hours; assay type: ADME, organism-based; settings: in vivo, iv; outline: as §4
[25] = tested on: Mus musculus; assay: Biodistribution of intravenously injected [131I]-labeled compound in tumor of BDF1 female mice bearing subcutaneous Lewis lung carcinoma after 0.25 hours; assay type: ADME, organism-based; settings: in vivo, iv; outline: as §3
[26] = tested on: Mus musculus; assay: Biodistribution of intravenously injected [131I]-labeled compound in lung of BDF1 female mice bearing subcutaneous Lewis lung carcinoma after 4 hours; assay type: ADME, organism-based; settings: in vivo, iv; outline: as §4
[27] = tested on: Mus musculus; assay: Biodistribution of intravenously injected [131I]-labeled compound in heart of BDF1 female mice bearing subcutaneous Lewis lung carcinoma after 2 hours; assay type: ADME, organism-based; settings: in vivo, iv; outline: as §4
[28] = tested on: Mus musculus; assay: Biodistribution of intravenously injected [131I]-labeled compound in skin of BDF1 female mice bearing subcutaneous Lewis lung carcinoma after 0.25 hours; assay type: ADME, organism-based, Zone of skin; settings: in vivo, iv; outline: as §3
[29] = tested on: Mus musculus; assay: Biodistribution of intravenously injected [131I]-labeled compound in skin of BDF1 female mice bearing subcutaneous Lewis lung carcinoma after 2 hours; assay type: ADME, organism-based, Zone of skin; settings: in vivo, iv; outline: as §3
[30] = tested on: Mus musculus; assay: Biodistribution of intravenously injected [131I]-labeled compound in tumor of BDF1 female mice bearing subcutaneous Lewis lung carcinoma after 0.50 hours; assay type: ADME, organism-based; settings: in vivo, iv, 0.5 h; outline: as §3
[31] = tested on: Mus musculus; assay: Biodistribution of intravenously injected [131I]-labeled compound in skin of BDF1 female mice bearing subcutaneous Lewis lung carcinoma after 4 hours; assay type: ADME, organism-based, Zone of skin; settings: in vivo, iv; outline: as §3
[32] = tested on: Mus musculus; assay: Biodistribution of intravenously injected [131I]-labeled compound in bone of BDF1 female mice bearing subcutaneous Lewis lung carcinoma after 8 hours; assay type: ADME, organism-based, Bone element; settings: in vivo, iv; outline: as §4
[33] = tested on: Mus musculus; assay: Biodistribution of intravenously injected [131I]-labeled compound in skin of BDF1 female mice bearing subcutaneous Lewis lung carcinoma after 24 hours; assay type: ADME, organism-based, Zone of skin; settings: in vivo, iv; outline: as §3
[34] = tested on: Mus musculus; assay: Biodistribution of intravenously injected [131I]-labeled compound in bone of BDF1 female mice bearing subcutaneous Lewis lung carcinoma after 24 hours; assay type: ADME, organism-based, Bone element; settings: in vivo, iv; outline: as §4
[35] = tested on: Mus musculus; assay: Biodistribution of intravenously injected [131I]-labeled compound in muscle of BDF1 female mice bearing subcutaneous Lewis lung carcinoma after 1 hours; assay type: ADME, organism-based, Muscle tissue; settings: in vivo, iv; outline: as §3
[36] = tested on: Mus musculus; assay: Biodistribution of intravenously injected [131I]-labeled compound in stomach of BDF1 female mice bearing subcutaneous Lewis lung carcinoma after 0.50 hours; assay type: ADME, organism-based; settings: in vivo, iv, 0.5 h; outline: as §3
[37] = tested on: Mus musculus; assay: Biodistribution of intravenously injected [131I]-labeled compound in stomach of BDF1 female mice bearing subcutaneous Lewis lung carcinoma after 2 hours; assay type: ADME, organism-based; settings: in vivo, iv; outline: as §3

SMILES: O=c1[nH]c(=O)n([C@H]2O[C@@H](CO)[C@H](O)[C@H]2F)cc1Br
- Injected dose/g [1]: 0.26%
- Injected dose/g [2]: 0.26%
- Injected dose/g [3]: 0.4%
- Injected dose/g [4]: 0.38%
- Injected dose/g [5]: 0.14%
- Injected dose/g [6]: 0.45%
- Ki [7]: 390 µM
- Injected dose/g [8]: 0.35%
- Injected dose/g [9]: 0.52%
- Injected dose/g [10]: 0.14%
- Injected dose/g [11]: 0.4%
- Injected dose/g [12]: 0.89%
- Injected dose/g [13]: 0.12%
- Injected dose/g [14]: 0.33%
- Injected dose/g [15]: 0.28%
- Injected dose/g [16]: 0.53%

SMILES: O=c1[nH]c(=O)n([C@@H]2O[C@H](CO)[C@@H](O)[C@H]2F)cc1I
- Injected dose/g [17]: 3.2%
- Injected dose/g [18]: 8.5%
- Injected dose/g [19]: 5.8%
- Injected dose/g [20]: 2.1%
- Injected dose/g [21]: 7.3%
- Ki [7]: 410 µM
- Injected dose/g [22]: 4.6%
- Injected dose/g [23]: 3.6%
- Injected dose/g [24]: 1.3%
- Injected dose/g [25]: 4.9%
- Injected dose/g [26]: 4.5%
- Injected dose/g [27]: 5.7%
- Injected dose/g [28]: 5.2%
- Injected dose/g [29]: 3.2%
- Injected dose/g [30]: 3.7%
- Injected dose/g [31]: 3.5%
- Injected dose/g [32]: 0.7%
- Injected dose/g [33]: 0.1%
- Injected dose/g [34]: 0.07%
- Injected dose/g [35]: 2.3%
- Injected dose/g [36]: 4.6%
- Injected dose/g [37]: 4%
